One series concerns IM95. Put plainly: Antiproliferative activity against human IM95 cells after 72 hrs by MTT assay. In kind it is functional. The following applies: IM95, 72 h. A digest of the protocol: (§1)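 Cells cultured at 37 °C, 5% CO₂ in medium with 10% FBS and penicillin/streptomycin, used within 12-20 passages. Seeded at 2.5×10^3 cells/well for 24 h, then compound added from DMSO stocks at 200-fold final concentration (final DMSO 0.5% v/v). After 72 h, 0.5 mg/mL MTT for 3 h, formazan dissolved in DMSO, A570 read. IC50 from sigmoidal fit; three independent determinations.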

Series [1] in a line: Antiproliferative activity against human HEp-3 cells after 72 hrs by MTT assay. In kind it is functional. A digest of the protocol: as §1
In general terms: Formazan colour is commonly taken as a measure of viable cells.

Another series relates to HT-29. Put plainly: Antiproliferative activity against human HT-29 cells after 72 hrs by MTT assay. The series is classed as functional. Particulars: HT-29, 72 h. A digest of the protocol: as §1
Series [2] can be described thus: Antiproliferative activity against human NCC19 cells after 72 hrs by MTT assay. The series is classed as functional. A digest of the protocol: as §1
In a further series the test system is TAMH. Kind of series: Antiproliferative activity against mouse TAMH cells at 50 uM after 72 hrs by MTT assay. In kind it is cell-based.
The test system of a further series is HeLa. Kind of series: Induction of autophagy in human HeLa cells assessed as increase in LC3-2 to LC3-1 ratio at 5 uM after 6 hrs by immunoblot analysis relative to control. In kind it is functional. A digest of the protocol:
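HeLa cells were exposed for 6 h to the compound at 0.625, 1.25, 2.5, 5 or 10 µM, or to DMSO. Cells were lysed in 1% Triton buffer (pH 8.0) with protease and phosphatase inhibitors. Lysates were resolved by 14% SDS-PAGE and immunoblotted for LC3, with β-actin probed. The LC3-II/LC3-I band-intensity ratio was expressed relative to the DMSO control.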
For orientation: In western blotting, separated proteins are transferred to a membrane and probed.

In general, GI50 refers to the concentration at which growth is held to half of that of the control. Consider `N#C/C(=C\c1cccc2cnccc12)c1c[nH]c2ccccc12`, for which the 50% growth inhibitory concentration (GI50) with IM95 worked out at 1000 nM; in series [1] it was 3700 nM; with HT-29 it was 900 nM; in series [2] it was 4600 nM. In the series with TAMH, this compound yielded an Activity of 57.3%. Also, the “fold change (FC)” value with HeLa amounted to 4.3.

The values above are taken from ChEMBL document CHEMBL4270554, “Discovery of the cancer cell selective dual acting anti-cancer agent (Z)-2-(1H-indol-3-yl)-3-(isoquinolin-5-yl)acrylonitrile (A131)” (Eur J Med Chem, 2018).
